Results: ChEMBL document CHEMBL4219251, “Synthesis and biological evaluation of 2,4-disubstituted phthalazinones as Aurora kinase inhibitors” (Bioorg Med Chem, 2018)
Activity calls are given as the source filed them. No cut-off for these calls is given here.

Columns and labels:
LoVo = test: Antiproliferative activity against human LoVo cells after 72 hrs by MTT assay; format: functional, cell-based
Procedure, shortened: (§1)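 Cells kept in RPMI-1640 with 10% FBS at 37 °C, 5% CO2. Seeded at 5×10^3 cells/well and grown 24 h, then exposed 72 h at 37 °C to five concentrations (0.01, 0.1, 1, 10, 100 μM) in medium. MTT added for 4 h, formazan dissolved in DMSO, absorbance read at 490 nm. IC50 taken from a log plot of percent of control vs concentration; means ± SD of triplicate experiments.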

HepG2 = test: Antiproliferative activity against human HepG2 cells after 72 hrs by MTT assay; format: functional, cell-based; procedure, shortened: as §1
HCT-116 = test: Antiproliferative activity against human HCT116 cells after 72 hrs by MTT assay; format: functional, cell-based; procedure, shortened: as §1
HeLa [1] = test: Antiproliferative activity against human HeLa cells after 72 hrs by MTT assay; format: functional, cell-based; procedure, shortened: as §1
A549 = test: Antiproliferative activity against human A549 cells after 72 hrs by MTT assay; format: functional, cell-based; procedure, shortened: as §1
Aurora kinase B [2] = molecular target: T1, Aurora kinase B (Homo sapiens, UniProt Q96GD4); test: Inhibition of Aurora B (unknown origin) using kemptide as substrate after 30 mins by kinase-Glo luminescence method
Procedure, shortened: (§2)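 Luminescent kinase assay. Reaction buffer: 40 mM Tris pH 7.4, 10 mM MgCl2, 1 mM DTT, 0.1 mg/ml BSA, 10 μM ATP, 0.2 μg/ml kinase, 100 μM Kemptide. Compounds tested at 0.1, 1, 10, 100 and 1000 nM (diluted in PBS). Reactions ran 30 min at 37 °C, signal read by Kinase-Glo luminescence, IC50 fitted from the curves.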

Aurora kinase A = molecular target: T2, Aurora kinase A (Homo sapiens, UniProt O14965); test: Inhibition of Aurora A (unknown origin) using kemptide as substrate after 30 mins by kinase-Glo luminescence method; procedure, shortened: as §2
T2 sequence (O14965 whole entry): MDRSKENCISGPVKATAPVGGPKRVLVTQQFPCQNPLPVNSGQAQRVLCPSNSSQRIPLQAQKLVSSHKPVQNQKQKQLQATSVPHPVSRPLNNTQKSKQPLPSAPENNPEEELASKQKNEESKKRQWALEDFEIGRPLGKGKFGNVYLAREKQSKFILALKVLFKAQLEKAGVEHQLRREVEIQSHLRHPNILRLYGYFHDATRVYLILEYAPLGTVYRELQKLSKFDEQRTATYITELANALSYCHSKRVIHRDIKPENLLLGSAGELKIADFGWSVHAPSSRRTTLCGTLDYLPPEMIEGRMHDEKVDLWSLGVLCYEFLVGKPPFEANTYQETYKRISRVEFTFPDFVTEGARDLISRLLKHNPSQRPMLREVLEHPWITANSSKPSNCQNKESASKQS

Aurora kinase B [3] = molecular target: T1, Aurora kinase B; test: Inhibition of Aurora B phosphorylation at Thr232 residue in human HeLa cells after 6 hrs by Western blot method; format: cell-based
Procedure, shortened: (§3)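 HeLa cells treated 6 h at 0, 0.5, 2.5 or 5.0 μM. Lysates (20–30 μg) resolved on 12% SDS-PAGE and blotted to PVDF. Probed overnight at 4 °C with antibodies to phospho-AurA Thr288, phospho-AurB Thr232 and total AurA/AurB. β-actin used as loading control. Values are mean ± SD versus control.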

HeLa [4] = test: Cell cycle arrest in human HeLa cells assessed as accumulation at S phase at 5 uM after 24 hrs by propidium iodide staining based FACS analysis (reference value: 24.72%); format: functional
[5] = molecular target: T3, Aurora kinase A (Homo sapiens) (UniProt O14965); test: Inhibition of Aurora A phosphorylation at Thr288 residue in human HeLa cells at 5 uM after 6 hrs by Western blot method; format: cell-based; procedure, shortened: as §3
T3 sequence (whole entry): T2 sequence (O14965 whole entry)

[6] = molecular target: T3, Aurora kinase A (Homo sapiens); test: Inhibition of Aurora A phosphorylation at Thr288 residue in human HeLa cells after 6 hrs by Western blot method; format: cell-based; procedure, shortened: as §3
HeLa [7] = test: Downregulation of Cyclin-B1 protein level in human HeLa cells after 24 hrs by Western blot method; format: functional, cell-based
Procedure, shortened: (§4)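 HeLa cells treated 24 h at 0, 0.5, 2.0 or 5.0 μM, or with VX-680 at 5.0 μM. Lysed in Tris-HCl pH 7.5/NP-40/SDS buffer with protease inhibitors, 20–30 μg protein run on 12% SDS-PAGE, transferred to PVDF, probed overnight at 4 °C with anti-cyclinB1 and anti-cdc2. β-actin served as loading control. Values are mean ± SD.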

HeLa [8] = test: Cell cycle arrest in human HeLa cells assessed as accumulation at G1 phase at 5 uM after 24 hrs by propidium iodide staining based FACS analysis (reference value: 65.66%); format: functional
HeLa [9] = test: Downregulation of Cdc2 protein level in human HeLa cells after 24 hrs by Western blot method; format: functional, cell-based; procedure, shortened: as §4
HeLa [10] = test: Cell cycle arrest in human HeLa cells assessed as accumulation at G1 phase at 0.5 uM after 24 hrs by propidium iodide staining based FACS analysis (reference value: 65.66%); format: functional
Procedure, shortened: (§5)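 HeLa cells exposed 24 h to 0, 0.5, 2.0 or 5.0 μM. (1–5)×10^5 cells harvested, washed twice in PBS, fixed overnight or longer in 75% ice-cold ethanol, then washed three times in PBS. DNA stained 15 min in darkness with 1% Triton X-100, 0.01% RNase, 0.05% PI. Phase distribution measured by flow cytometry.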

HeLa [11] = test: Cell cycle arrest in human HeLa cells assessed as accumulation at G2/M phase after 24 hrs by propidium iodide staining based FACS analysis; format: functional; procedure, shortened: as §5
HeLa [12] = test: Cell cycle arrest in human HeLa cells assessed as accumulation at S phase at 0.5 uM after 24 hrs by propidium iodide staining based FACS analysis (reference value: 24.72%); format: functional; procedure, shortened: as §5
Aurora kinase B [13] = molecular target: T1, Aurora kinase B; test: Inhibition of Aurora B phosphorylation at Thr232 residue in human HeLa cells at 5 uM after 6 hrs by Western blot method; format: cell-based; procedure, shortened: as §3
HeLa [14] = test: Cell cycle arrest in human HeLa cells assessed as accumulation at S phase at 2 uM after 24 hrs by propidium iodide staining based FACS analysis (reference value: 24.72%); format: functional; procedure, shortened: as §5
HeLa [15] = test: Cell cycle arrest in human HeLa cells assessed as accumulation at G2/M phase at 5 uM after 24 hrs by propidium iodide staining based FACS analysis (reference value: 9.63%); format: functional
HeLa [16] = test: Cell cycle arrest in human HeLa cells assessed as accumulation at G2/M phase at 2 uM after 24 hrs by propidium iodide staining based FACS analysis (reference value: 9.63%); format: functional; procedure, shortened: as §5
HeLa [17] = test: Cell cycle arrest in human HeLa cells assessed as accumulation at G2/M phase at 0.5 uM after 24 hrs by propidium iodide staining based FACS analysis (reference value: 9.63%); format: functional; procedure, shortened: as §5
HeLa [18] = test: Cell cycle arrest in human HeLa cells assessed as accumulation at G1 phase at 2 uM after 24 hrs by propidium iodide staining based FACS analysis (reference value: 65.66%); format: functional; procedure, shortened: as §5

T1 sequence (Q96GD4 whole entry): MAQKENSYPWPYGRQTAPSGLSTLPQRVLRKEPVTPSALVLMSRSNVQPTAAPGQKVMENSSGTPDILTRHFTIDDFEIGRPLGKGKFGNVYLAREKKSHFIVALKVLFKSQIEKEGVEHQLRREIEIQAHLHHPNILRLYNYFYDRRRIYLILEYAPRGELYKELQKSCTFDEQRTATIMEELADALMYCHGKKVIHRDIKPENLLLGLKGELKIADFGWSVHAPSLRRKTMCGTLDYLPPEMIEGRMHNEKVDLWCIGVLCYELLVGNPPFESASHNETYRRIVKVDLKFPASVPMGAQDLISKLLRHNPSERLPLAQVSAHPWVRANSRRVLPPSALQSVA

Compound | IC50 (LoVo; Homo sapiens, LoVo, 72 h) | IC50 (HepG2; Homo sapiens, HepG2, 72 h) | IC50 (HCT-116; Homo sapiens, HCT-116, 72 h) | IC50 (HeLa [1]; Homo sapiens, HeLa, 72 h) | IC50 (A549; Homo sapiens, A549, 72 h) | also measured
Cc1noc(C)c1-c1nn(Cc2ccc(C(=O)NC3CCCC3)cc2)c(=O)c2ccccc12 | > 100 µM | > 100 µM | > 100 µM | > 100 µM | > 100 µM | –
Cc1noc(C)c1-c1nn(Cc2ccc(C(=O)NC3CC3)cc2)c(=O)c2ccccc12 | > 100 µM | > 100 µM | > 100 µM | > 100 µM | > 100 µM | –
Cc1noc(C)c1-c1nn(Cc2ccc(C(=O)NC3CC(C)(C)N([O])C(C)(C)C3)cc2)c(=O)c2ccccc12 | – | – | – | – | – | IC50 (LoVo; lovo): 41.2 µM; IC50 (HepG2; hepg2): 85.1 µM; IC50 (HCT-116; hct-116): 36.8 µM; IC50 (HeLa [1]; hela): 83.5 µM; IC50 (A549; a549): 84.3 µM
Cn1cc(-c2nn(Cc3ccc(C(=O)NC4CC(C)(C)N([O])C(C)(C)C4)cc3)c(=O)c3ccccc23)cn1 | 50.1 µM | 27.4 µM | 50.5 µM | 27.7 µM | 37.3 µM | IC50 (Aurora kinase B [2]): 0.134 µM; IC50 (Aurora kinase A): 0.168 µM
Cc1noc(C)c1-c1nn(Cc2ccc(C(=O)N3CCCCC3)cc2)c(=O)c2ccccc12 | > 100 µM | 97.3 µM | > 100 µM | > 100 µM | 86.2 µM | –
CN1CCC(NC(=O)c2ccc(Cn3nc(-c4cnn(C)c4)c4ccccc4c3=O)cc2)CC1 | 83.3 µM | 47.3 µM | 69.5 µM | 28.5 µM | 54.3 µM | IC50 (Aurora kinase B [2]): 0.105 µM; IC50 (Aurora kinase A): 0.183 µM
Cc1noc(C)c1-c1nn(Cc2ccc(C(=O)N3CCOCC3)cc2)c(=O)c2ccccc12 | 84.4 µM | > 100 µM | > 100 µM | > 100 µM | > 100 µM | –
Cc1noc(C)c1-c1nn(Cc2ccc(C(=O)NC3CCN(C)CC3)cc2)c(=O)c2ccccc12 | > 100 µM | > 100 µM | 84.9 µM | > 100 µM | > 100 µM | –
Cc1noc(C)c1-c1nn(Cc2ccc(C(=O)NC3CCCCC3)cc2)c(=O)c2ccccc12 | 82.2 µM | > 100 µM | > 100 µM | > 100 µM | > 100 µM | –

Now from value to compound, other results behind:

IC50 (LoVo; Homo sapiens, LoVo, 72 h) | IC50 (HepG2; Homo sapiens, HepG2, 72 h) | IC50 (HCT-116; Homo sapiens, HCT-116, 72 h) | IC50 (HeLa [1]; Homo sapiens, HeLa, 72 h) | IC50 (A549; Homo sapiens, A549, 72 h) | Compound | also measured
54.5 µM | 40.4 µM | 48.2 µM | 23.2 µM | 64.3 µM | O=C(NC1CCCCC1)c1ccc(Cn2nc(Nc3ccc(C(=O)N4CCOCC4)cc3)c3ccccc3c2=O)cc1 | –
5.3 µM | 8.3 µM | 5.4 µM | 3.2 µM | 6.8 µM | Cn1cc(Nc2nn(Cc3ccc(C(=O)NC4CCCCC4)cc3)c(=O)c3ccccc23)cn1 | IC50 (Aurora kinase B [2]): 0.132 µM; IC50 (Aurora kinase A): 0.145 µM
2.6 µM | 4.6 µM | 3.8 µM | 2.2 µM | 3.3 µM | Cn1cc(-c2nn(Cc3ccc(C(=O)NC4CCCCC4)cc3)c(=O)c3ccccc23)cn1 | inhibition (Aurora kinase B [3]): Dose-dependent effect; Activity (HeLa [4]): 5.48%; inhibition [5]: Active; inhibition [6]: Dose-dependent effect; Activity (HeLa [7]): Dose-dependent effect; Activity (HeLa [8]): 7.34%; Activity (HeLa [9]): Dose-dependent effect; IC50 (Aurora kinase B [2]): 0.08 µM; Activity (HeLa [10]): 34.87%; Activity (HeLa [11]): Dose-dependent effect; Activity (HeLa [12]): 30.47%; IC50 (Aurora kinase A): 0.118 µM; inhibition (Aurora kinase B [13]): Active; Activity (HeLa [14]): 12.83%; Activity (HeLa [15]): 87.17%; Activity (HeLa [16]): 81.19%; Activity (HeLa [17]): 34.66%; Activity (HeLa [18]): 5.98%
52.3 µM | > 100 µM | > 100 µM | > 100 µM | 73.3 µM | Cn1cc(-c2nn(Cc3ccc(C(=O)N4CCOCC4)cc3)c(=O)c3ccccc23)cn1 | –
77.1 µM | 73.1 µM | 73.9 µM | 65.5 µM | 67.4 µM | Cn1cc(-c2nn(Cc3ccc(C(=O)N4CCCCC4)cc3)c(=O)c3ccccc23)cn1 | –
48.2 µM | > 100 µM | 20.1 µM | 40 µM | 51.2 µM | Cn1cc(-c2nn(Cc3ccc(C(=O)NC4CC4)cc3)c(=O)c3ccccc23)cn1 | –
23.7 µM | 84.3 µM | 14.3 µM | 16.7 µM | 32.3 µM | Cn1cc(-c2nn(Cc3ccc(C(=O)NC4CCCC4)cc3)c(=O)c3ccccc23)cn1 | IC50 (Aurora kinase B [2]): 0.265 µM; IC50 (Aurora kinase A): 0.583 µM
22.2 µM | 11.3 µM | 22.7 µM | 6.3 µM | 42.6 µM | Cc1cc(Nc2nn(Cc3ccccc3)c(=O)c3ccccc23)n[nH]1 | –
79.5 µM | 82.4 µM | > 100 µM | 87.3 µM | > 100 µM | O=C(Nc1ccccc1Cl)c1ccc(Nc2nn(Cc3ccc(C(=O)NC4CCCCC4)cc3)c(=O)c3ccccc23)cc1 | –
